Measured values taken from ChEMBL document CHEMBL1122494, “New selenium-75 labeled radiopharmaceuticals: selenonium analogues of dopamine” (J Med Chem, 1983).

Key:
Format in all cases: ADME, organism-based
Rattus norvegicus [1] = assay: Tissue radioactivity ratio in adrenal to Kidney 240 min after Intravenous Injection in rats; settings: in vivo, 4 h
Summary of the method: (§1)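 Same rat biodistribution: female Sprague-Dawley rats (100-300 g), 5-6 μCi [75Se]selenonium salt in 0.2 mL saline iv by tail vein, five per time point, killed by cardioectomy under chloroform. Ratios are tissue-to-tissue quotients of gamma-counted % injected dose per gram in each organ (adrenal, heart, kidney, liver, blood).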

Rattus norvegicus [2] = assay: Distribution of Se-75 activity in Kidney of female Sprague-Dawley Rat 5 min after iv administration of compound; settings: in vivo
Summary of the method: (§2)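 Female Sprague-Dawley rats (100-300 g), five per group, got [75Se]selenonium salt by lateral tail vein: 0.2 mL saline with 5-6 μCi. Groups were killed by cardioectomy under chloroform anesthesia at the set times. The organ was taken intact, rinsed with saline, blotted, weighed and gamma counted. Values are % injected dose/g, mean and SEM of five.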

Rattus norvegicus [3] = assay: Tissue radioactivity ratio in adrenal to Liver 5 min after Intravenous Injection in rats; settings: in vivo; summary of the method: as §1
Rattus norvegicus [4] = assay: Tissue radioactivity ratio in adrenal to Liver 60 min after Intravenous Injection in rats; settings: in vivo, 1 h; summary of the method: as §1
Rattus norvegicus [5] = assay: Distribution of Se-75 activity in Liver of female Sprague-Dawley Rat 5 min after iv administration of compound; settings: in vivo
Summary of the method: (§3)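 Female Sprague-Dawley rats (100-300 g), five per group, got [75Se]selenonium salt in 0.2 mL saline (5-6 μCi) by lateral tail vein. They were killed by cardioectomy under chloroform anesthesia at the stated time. A sample of the large organ was weighed and gamma counted, and counts were converted to % injected dose/g. Values are mean and SEM of five.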

Rattus norvegicus [6] = assay: Tissue radioactivity ratio in adrenal to Liver 120 min after Intravenous Injection in rats; settings: in vivo, 2 h; summary of the method: as §1
Rattus norvegicus [7] = assay: Distribution of Se-75 activity in Heart of female Sprague-Dawley Rat 30 min after iv administration of compound; settings: in vivo, 0.5 h; summary of the method: as §2
Rattus norvegicus [8] = assay: Tissue radioactivity ratio in Heart to Blood 15 min after Intravenous Injection in rats; settings: other tissue, 0.25 h; summary of the method: as §1
Rattus norvegicus [9] = assay: Tissue radioactivity ratio in adrenal to blood 120 min after Intravenous Injection in rats; settings: other tissue, 2 h; summary of the method: as §1
Rattus norvegicus [10] = assay: Tissue radioactivity ratio in Heart to Blood 120 min after Intravenous Injection in rats; settings: other tissue, 2 h; summary of the method: as §1
Rattus norvegicus [11] = assay: Tissue radioactivity ratio in adrenal to blood 60 min after Intravenous Injection in rats; settings: other tissue, 1 h; summary of the method: as §1
Rattus norvegicus [12] = assay: Tissue radioactivity ratio in adrenal to Kidney 120 min after Intravenous Injection in rats; settings: in vivo, 2 h; summary of the method: as §1
Rattus norvegicus [13] = assay: Distribution of Se-75 activity in blood of female Sprague-Dawley Rat 15 min after iv administration of compound; settings: in vivo, 0.25 h
Summary of the method: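 Tail-vein injection of 5-6 μCi [75Se]selenonium salt in 0.2 mL saline into female Sprague-Dawley rats (100-300 g), five per group. Rats were killed by cardioectomy under chloroform anesthesia at the time point. Radioactivity was gamma counted and expressed as % injected dose/g, mean and SEM of five.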

Rattus norvegicus [14] = assay: Distribution of Se-75 activity in Liver of female Sprague-Dawley Rat 30 min after iv administration of compound; settings: in vivo, 0.5 h; summary of the method: as §3
Rattus norvegicus [15] = assay: Distribution of Se-75 activity in Brain of female Sprague-Dawley Rat 5 min after iv administration of compound; settings: in vivo
Rattus norvegicus [16] = assay: Distribution of Se-75 activity in Heart of female Sprague-Dawley Rat 15 min after iv administration of compound; settings: in vivo, 0.25 h; summary of the method: as §2
Rattus norvegicus [17] = assay: Tissue radioactivity ratio in adrenal to blood 30 min after Intravenous Injection in rats; settings: other tissue, 0.5 h; summary of the method: as §1
Rattus norvegicus [18] = assay: Tissue radioactivity ratio in adrenal to Liver 15 min after Intravenous Injection in rats; settings: in vivo, 0.25 h; summary of the method: as §1
Rattus norvegicus [19] = assay: Distribution of Se-75 activity in Kidney of female Sprague-Dawley Rat 15 min after iv administration of compound; settings: in vivo, 0.25 h; summary of the method: as §2
Rattus norvegicus [20] = assay: Distribution of Se-75 activity in Lung of female Sprague-Dawley Rat 5 min after iv administration of compound; settings: in vivo; summary of the method: as §3
Rattus norvegicus [21] = assay: Distribution of Se-75 activity in Lung of female Sprague-Dawley Rat 15 min after iv administration of compound; settings: in vivo, 0.25 h; summary of the method: as §3
Rattus norvegicus [22] = assay: Tissue radioactivity ratio in adrenal to Kidney 30 min after Intravenous Injection in rats; settings: in vivo, 0.5 h; summary of the method: as §1
Rattus norvegicus [23] = assay: Distribution of Se-75 activity in Adrenal of female Sprague-Dawley Rat 30 min after iv administration of compound; settings: in vivo, 0.5 h; summary of the method: as §2
Rattus norvegicus [24] = assay: Distribution of Se-75 activity in blood of female Sprague-Dawley Rat 240 min after iv administration of compound; settings: in vivo, 4 h
Summary of the method: (§4)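 Female Sprague-Dawley rats (100-300 g) got 5-6 μCi of [75Se]selenonium salt in 0.2 mL saline via lateral tail vein. Groups of five were anesthetized with chloroform at set times and killed by cardioectomy. Tissues were rinsed, blotted and weighed, then gamma-counted. Values are % injected dose per gram, mean and SEM of five.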

Rattus norvegicus [25] = assay: Distribution of Se-75 activity in Brain of female Sprague-Dawley Rat 30 min after iv administration of compound; settings: in vivo, 0.5 h
Rattus norvegicus [26] = assay: Distribution of Se-75 activity in Adrenal of female Sprague-Dawley Rat 15 after iv administration of compound; settings: in vivo; summary of the method: as §2
Rattus norvegicus [27] = assay: Tissue radioactivity ratio in adrenal to blood 240 min after Intravenous Injection in rats; settings: other tissue, 4 h; summary of the method: as §1
Rattus norvegicus [28] = assay: Distribution of Se-75 activity in Kidney of female Sprague-Dawley Rat 30 min after iv administration of compound; settings: in vivo, 0.5 h; summary of the method: as §2
Rattus norvegicus [29] = assay: Distribution of Se-75 activity in Brain of female Sprague-Dawley Rat 60 min after iv administration of compound; settings: in vivo, 1 h
Rattus norvegicus [30] = assay: Tissue radioactivity ratio in adrenal to Kidney 60 min after Intravenous Injection in rats; settings: in vivo, 1 h; summary of the method: as §1
Rattus norvegicus [31] = assay: Distribution of Se-75 activity in blood of female Sprague-Dawley Rat 5 min after iv administration of compound; settings: in vivo; summary of the method: as §4
Rattus norvegicus [32] = assay: Distribution of Se-75 activity in Liver of female Sprague-Dawley Rat 120 min after iv administration of compound; settings: in vivo, 2 h; summary of the method: as §3
Rattus norvegicus [33] = assay: Tissue radioactivity ratio in Heart to Blood 5 min after Intravenous Injection in rats; settings: other tissue; summary of the method: as §1
Rattus norvegicus [34] = assay: Distribution of Se-75 activity in Adrenal of female Sprague-Dawley Rat 60 min after iv administration of compound; settings: in vivo, 1 h; summary of the method: as §2
Rattus norvegicus [35] = assay: Tissue radioactivity ratio in adrenal to Liver 240 min after Intravenous Injection in rats; settings: in vivo, 4 h; summary of the method: as §1
Rattus norvegicus [36] = assay: Distribution of Se-75 activity in Liver of female Sprague-Dawley Rat 240 min after iv administration of compound; settings: in vivo, 4 h; summary of the method: as §3
Rattus norvegicus [37] = assay: Distribution of Se-75 activity in blood of female Sprague-Dawley Rat 30 min after iv administration of compound; settings: in vivo, 0.5 h; summary of the method: as §4
Rattus norvegicus [38] = assay: Distribution of Se-75 activity in Heart of female Sprague-Dawley Rat 60 min after iv administration of compound; settings: in vivo, 1 h; summary of the method: as §2
Rattus norvegicus [39] = assay: Tissue radioactivity ratio in Heart to Blood 30 min after Intravenous Injection in rats; settings: other tissue, 0.5 h; summary of the method: as §1
Rattus norvegicus [40] = assay: Distribution of Se-75 activity in Liver of female Sprague-Dawley Rat 15 min after iv administration of compound; settings: in vivo, 0.25 h; summary of the method: as §3
Rattus norvegicus [41] = assay: Distribution of Se-75 activity in Kidney of female Sprague-Dawley Rat 60 min after iv administration of compound; settings: in vivo, 1 h; summary of the method: as §2

COc1ccc(CC[Se+](C)C)cc1OC.[I-]
Ratio (Rattus norvegicus [1]): 4
Dose/g (Rattus norvegicus [2]): 2.73%
Ratio (Rattus norvegicus [3]): 0.35
Ratio (Rattus norvegicus [4]): 1.14
Dose/g (Rattus norvegicus [5]): 2.48%
Ratio (Rattus norvegicus [6]): 2.55
Dose/g (Rattus norvegicus [7]): 0.58%
Ratio (Rattus norvegicus [8]): 4.46
Ratio (Rattus norvegicus [9]): 9.25
Ratio (Rattus norvegicus [10]): 2.12
Ratio (Rattus norvegicus [11]): 5.92
Ratio (Rattus norvegicus [12]): 2.24
Dose/g (Rattus norvegicus [13]): 0.26%
Dose/g (Rattus norvegicus [14]): 1.75%
Dose/g (Rattus norvegicus [15]): 0.03%
Dose/g (Rattus norvegicus [16]): 1.16%
Ratio (Rattus norvegicus [17]): 4.27
Ratio (Rattus norvegicus [18]): 0.46
Dose/g (Rattus norvegicus [19]): 1.29%
Dose/g (Rattus norvegicus [20]): 1.44%
Dose/g (Rattus norvegicus [21]): 0.097%
Ratio (Rattus norvegicus [22]): 0.95
Dose/g (Rattus norvegicus [23]): 0.94%
Dose/g (Rattus norvegicus [24]): 0.03%
Dose/g (Rattus norvegicus [25]): 0.02%
Dose/g (Rattus norvegicus [26]): 0.88%
Ratio (Rattus norvegicus [27]): 21.33
Dose/g (Rattus norvegicus [28]): 0.99%
Dose/g (Rattus norvegicus [29]): 0.01%
Ratio (Rattus norvegicus [30]): 1.34
Dose/g (Rattus norvegicus [31]): 0.34%
Dose/g (Rattus norvegicus [32]): 0.29%
Ratio (Rattus norvegicus [33]): 7
Dose/g (Rattus norvegicus [34]): 0.71%
Ratio (Rattus norvegicus [35]): 3.55
Dose/g (Rattus norvegicus [36]): 0.18%
Dose/g (Rattus norvegicus [37]): 0.22%
Dose/g (Rattus norvegicus [38]): 0.27%
Ratio (Rattus norvegicus [39]): 2.64
Dose/g (Rattus norvegicus [40]): 1.93%
Dose/g (Rattus norvegicus [41]): 0.53%

C[Se+](C)CCc1ccc(O)c(O)c1.[Cl-]
Ratio (Rattus norvegicus [1]): 3.28
Dose/g (Rattus norvegicus [2]): 2.65%
Ratio (Rattus norvegicus [3]): 0.42
Ratio (Rattus norvegicus [4]): 1.04
Dose/g (Rattus norvegicus [5]): 1.86%
Ratio (Rattus norvegicus [6]): 2.28
Dose/g (Rattus norvegicus [7]): 1.08%
Ratio (Rattus norvegicus [8]): 5.27
Ratio (Rattus norvegicus [9]): 9.12
Ratio (Rattus norvegicus [10]): 2.62
Ratio (Rattus norvegicus [11]): 4.83
Ratio (Rattus norvegicus [12]): 2.52
Dose/g (Rattus norvegicus [13]): 0.3%
Dose/g (Rattus norvegicus [14]): 2.73%
Dose/g (Rattus norvegicus [15]): 0.02%
Dose/g (Rattus norvegicus [16]): 1.58%
Ratio (Rattus norvegicus [17]): 3.07
Ratio (Rattus norvegicus [18]): 0.43
Dose/g (Rattus norvegicus [19]): 1.07%
Dose/g (Rattus norvegicus [20]): 1.25%
Dose/g (Rattus norvegicus [21]): 1.14%
Ratio (Rattus norvegicus [22]): 0.81
Dose/g (Rattus norvegicus [23]): 0.86%
Dose/g (Rattus norvegicus [24]): 0.05%
Dose/g (Rattus norvegicus [25]): 0.01%
Dose/g (Rattus norvegicus [26]): 0.87%
Ratio (Rattus norvegicus [27]): 11.8
Dose/g (Rattus norvegicus [28]): 1.07%
Dose/g (Rattus norvegicus [29]): 0.01%
Ratio (Rattus norvegicus [30]): 1.47
Dose/g (Rattus norvegicus [31]): 0.35%
Dose/g (Rattus norvegicus [32]): 0.32%
Ratio (Rattus norvegicus [33]): 6.77
Dose/g (Rattus norvegicus [34]): 0.87%
Ratio (Rattus norvegicus [35]): 2.56
Dose/g (Rattus norvegicus [36]): 0.23%
Dose/g (Rattus norvegicus [37]): 0.28%
Dose/g (Rattus norvegicus [38]): 0.46%
Ratio (Rattus norvegicus [39]): 3.86
Dose/g (Rattus norvegicus [40]): 2%
Dose/g (Rattus norvegicus [41]): 0.59%
